# Screens deposited in PubChem by Broad Institute.
# dFosB act-1 = activators of mouse delta FosB homodimer | activation, % at 25 µM | 340,000 tested, 0.99% active | AID 493131 | purified delta FosB, TAMRA-CDK5 oligo fluorescence polarization; percent of positive-control signal above neutral wells;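 active = mean activation above about 17%, with every replicate also reaching it, limit read from the data, passing the limit was not always enough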
# SR-BI HDL uptake = inhibitors of mouse SR-BI mediated HDL lipid uptake; 320,000 tested, 0.96% active; Q61009; inhibition, % at 12.5 µM; ldlA[mSR-BI] CHO cells, DiI-HDL uptake fluorescence, 3 h;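 active = mean replicate inhibition of at least 70% and a set share of replicates each scoring 70 or more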;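 also: 0% = median of neutral control wells and 100% = median of positive control wells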
# Target sequence (Q61009 whole entry, looked up): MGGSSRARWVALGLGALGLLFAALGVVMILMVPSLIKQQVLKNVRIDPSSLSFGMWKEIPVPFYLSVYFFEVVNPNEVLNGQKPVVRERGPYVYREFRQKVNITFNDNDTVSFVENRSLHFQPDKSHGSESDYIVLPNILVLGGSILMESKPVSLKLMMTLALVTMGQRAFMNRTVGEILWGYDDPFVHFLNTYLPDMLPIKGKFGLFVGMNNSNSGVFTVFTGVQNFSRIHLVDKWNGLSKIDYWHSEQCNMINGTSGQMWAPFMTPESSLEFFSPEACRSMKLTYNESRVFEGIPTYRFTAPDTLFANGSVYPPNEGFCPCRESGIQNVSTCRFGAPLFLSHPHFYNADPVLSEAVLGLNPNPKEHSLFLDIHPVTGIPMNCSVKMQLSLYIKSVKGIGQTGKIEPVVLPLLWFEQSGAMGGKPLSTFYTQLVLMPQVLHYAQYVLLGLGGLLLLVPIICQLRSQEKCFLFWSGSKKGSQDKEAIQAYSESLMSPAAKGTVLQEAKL
# PvdQ inh = blocks Pseudomonas aeruginosa PvdQ acylase activity | purified PvdQ acylase, fluorescence plate reader | 340,000 tested, 0.063% active | inhibition, % at 10 µM; in the data active = inhibition above about 30%, passing the limit was not always enough;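 also: 0% = vehicle neutral wells and 100% = reference inhibitor wells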
# SR-BI uptake up = enhances SR-BI lipid uptake from DiI-HDL; CHO ldlA[mSR-BI] cells, DiI-HDL uptake fluorescence, 3 h; 100 = double the neutral-control signal; activation, % at 12.5 µM; 320,000 tested, 0.096% active;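 active = mean replicate activation of at least 60% and every replicate at or above 60%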;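 also: 0% = median plate neutral-control signal and 100% = twice that signal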
#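 material = CHO ldlA[mSR-BI] cells | medium = Ham's F12 with 0.5% BSA, HEPES 25 mM, pH 7.4 | reagent = fluorescent DiI-HDL, 10 µg/mL final | compound dosing = single-point compound dose | incubation = 3 h, 37 °C | measured by = bottom-read fluorescence, 550/595 nm | measure = HDL uptake via cellular fluorescence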
# RAD54 branch = blocks human RAD54 Holliday junction branch migration; FAM/BHQ fluorescence; Q92698; inhibition, % at 10.4 µM; AID 602329; 360,000 tested, 0.14% active;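 active = mean normalized replicate activity at least 40 and at least half of replicates scoring 40 or more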;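 also: 0% = median of neutral control wells and 100% = median of positive control wells; inhibitors cause a drop in the FAM fluorescence signal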
# S100A4 MyoIIA = S100A4-myosin IIA interaction inhibition | P26447 | S100A4/TAMRA-MyoIIA peptide fluorescence polarization | inhibition, % at 10.7 µM | 360,000 tested, 0.14% active | AID 652163;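 active = mean inhibition of at least 70% across replicates, with every replicate also reaching that level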
#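 System – human S100A4 monomer protein, biochemical binding assay · Buffer or medium – Calcium-containing HEPES buffer, pH 7.2 · Timing – 5 min between mix addition and reading · Also added – TAMRA-labelled myosin IIA heavy-chain peptide probe, 5 nM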
# dFosB act-2 = enhances mouse delta FosB homodimer binding to DNA | shares compounds with dFosB act-1 | purified delta FosB, TAMRA-CDK5 oligo fluorescence polarization; normalised: neutral wells 0, positive control 100 | activation, % at 24.9 µM | 2,400 tested, under 10 active | AID 588690;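 active = highest replicate activation at or above 34% and every replicate reaching that threshold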;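 also: higher polarization means more probe DNA bound by delta FosB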
# * marks the source's active call; other numbers are inactive results; u = inconclusive; x = no result given. Hits are enriched below; roughly 1.6% of the tested compounds scored in any of these assays.
SMILES,dFosB act-1,SR-BI HDL uptake,PvdQ inh,SR-BI uptake up,RAD54 branch,S100A4 MyoIIA,dFosB act-2
CN(C)C(=O)[C@@H]1[C@@H](CO)[C@@H]2Cn3c(ccc(C4=CCCC4)c3=O)[C@H]1N2Cc1cccnc1,x,x,x,x,-9,-3,x
N#CCC(=O)N/N=C/c1cc([N+](=O)[O-])ccc1N1CCCC1,10,21,2,-21,1,10,x
Cc1ccc(CNCCNCCO)s1,-2,-18,-17,18,10,-11,x
C[C@H](CO)N1C[C@H](C)[C@@H](CN(C)S(=O)(=O)c2ccc(Cl)cc2)OCCCC[C@H](C)Oc2ccc(NS(=O)(=O)c3cn(C)cn3)cc2C1=O,x,x,x,x,-4,-4,x
CC(=O)c1cccc(NC(=O)c2cc(-c3ccc(F)cc3)on2)c1,25*,24,-11,-24,0,-1,1
CCN(CC)CCN(C(=O)c1ccc2c(c1)OCCO2)c1nc2c(Cl)cccc2s1,-7,7,-5,-7,10,-3,x
CCC(CC)C(=O)Nc1nnc(S(=O)(=O)N2c3ccccc3CC2C)s1 (stereo unspecified),0,23,2,-23,3,1,x
CN1C(=O)c2cc(NC(=O)Nc3ccccc3)ccc2OC[C@H]2O[C@H](CC(=O)O)CC[C@H]21,x,x,x,x,0,x,x
CCc1ccc2oc(C(=O)NCC(c3ccc(OC)cc3)N3CCCCC3)c(C)c2c1 (stereo unspecified),21*,35,-8,-35,-2,-10,0
C[C@H](CO)N1C[C@H](C)[C@H](CN(C)S(=O)(=O)c2ccc(F)cc2)Oc2c(NC(=O)Nc3cccc4ccccc34)cccc2C1=O,x,x,x,x,x,-11,x
Cc1nn(-c2cccc(Cl)c2)c(Cl)c1/C=N/NC(=O)c1cccnc1,23*,53,-4,-53,x,-13,0
O=C([C@@H]1[C@@H](CO)[C@@H]2Cn3c(cccc3=O)[C@@H]2N1C(=O)CC1CC1)N1CCCCC1,x,x,x,x,-4,3,x
Cc1cc(C)c2nc(NCCCNC(=S)NCCCN(C)C)c(C#N)cc2c1,32*,38,3,-38,x,-2,u
CO[C@@H]1CN(C)C(=O)c2ccc(NC(=O)Cc3ccccc3)cc2OC[C@@H](C)N(CCc2ccccc2)C[C@H]1C,x,x,x,x,-13,-3,x
COc1ccc(/C=C/C(=O)NC(=S)Nc2ccccc2C(=O)NC2CCCCC2)cc1,44*,22,-10,-22,x,3,-3
CCOc1ccc(NC(=O)CC2C(=O)N(c3ccc(OC)c(Cl)c3)C(=S)N2C2CC2)cc1 (stereo unspecified),28*,11,-22,-11,-2,-2,6
C[C@H](CO)N1C[C@H](C)[C@H](CN(C)Cc2ccc(-c3ccccc3)cc2)OCc2cnnn2CCCC1=O,x,x,x,x,-28,3,x
CCC(=O)Nc1nnc(SCC(=O)NCc2ccc3c(c2)OCO3)s1,23*,-6,-3,6,2,-1,-1
Cc1ccccc1NC(=O)CSc1nnc(NC(=O)c2ccco2)s1,39*,-14,4,14,-8,-9,0
O=C(Nc1ccc(F)cc1)c1cccc(N2C(=O)c3ccccc3C2=O)c1,35*,x,3,x,x,-15,5
Cc1cccc(Cn2c(=O)n(-c3ccc(CC(=O)NCc4ccco4)cc3)c(=O)c3sccc32)c1,49*,42,7,-42,3,-1,-2
CN(C)S(=O)(=O)N1C(=O)c2ccccc2C1=O,-1,6,28,-6,-2,1,x
CC(C)C#Cc1ccc2c(c1)O[C@@H](CN(C)C)[C@H](C)CN([C@@H](C)CO)S2(=O)=O,x,x,x,x,5,2,x
Cc1cc(C)c2sc(N(CCN(C)C)C(=O)CCS(=O)(=O)c3ccccc3)nc2c1,21*,-1,-6,1,6,-10,3
CCc1cc2ccc(OC)cc2nc1SCC(=O)Nc1cc(C)on1,111*,18,-17,-18,-3,x,0
SMILES,dFosB act-1,SR-BI HDL uptake,PvdQ inh,SR-BI uptake up,RAD54 branch,S100A4 MyoIIA,dFosB act-2
CO[C@@H]1CN(C)C(=O)c2cc(NC(=O)c3ccc(F)cc3)ccc2OC[C@H](C)N(C(C)=O)C[C@H]1C,x,x,x,x,2,-13,x
COc1ccc(NC(=O)N(C)C[C@H]2Oc3c(NC(=O)c4ccc(-c5nccs5)cc4)cccc3C(=O)N([C@@H](C)CO)C[C@H]2C)cc1,x,x,x,x,-7,2,x
COc1cccc(-n2c(SCC(=O)Nc3cc(C)on3)nc3c([nH]c4ccccc43)c2=O)c1,39*,37,-11,-37,6,-3,3
CCN(CC)CCN(C(=O)CCS(=O)(=O)c1ccccc1)c1nc2c(C)cc(C)cc2s1,56*,-10,-11,10,6,1,-2
Cc1noc(C)c1S(=O)(=O)Nc1ccc2c(c1)CC(=O)N([C@@H](C)CO)C[C@H](C)[C@H](CN(C)S(=O)(=O)c1ccc(F)cc1)O2,x,x,x,x,-13,15,x
COCCNC(=O)/C(C#N)=C/c1ccc(C)o1,-2,-9,0,9,x,2,x
CC(C)NC(=O)N[C@@H]1CC[C@H](CC(=O)N2CCCCC2)O[C@H]1CO,x,x,x,x,-1,-6,x
CN1C(=O)c2cc(NC(=O)c3cc(F)cc(F)c3)ccc2OC[C@H]2O[C@H](CC(=O)O)CC[C@H]21,x,x,x,x,3,3,x
